Experimental data: ChEMBL document CHEMBL4002610, “Design, synthesis and biological activity evaluation of novel 2,6-difluorobenzamide derivatives through FtsZ inhibition” (2017)
In brackets after ≈: the same amount, converted by molar mass.

Key:
Bacillus subtilis [1] = experiment: Inhibition of FtsZ in Bacillus subtilis ATCC 9372 assessed as decrease in cell division by measuring lowest compound concentration at which bacterial filamentation is observed after 5 hrs by phase-contrast light microscopy
How it was run: (§1)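 Cell division inhibition scored by cell morphology under phase-contrast light microscopy. B. subtilis ATCC9372, E. coli ATCC25922 and S. aureus ATCC25923 were exposed to compound. The lowest concentration giving filamentation (B. subtilis, E. coli) or ballooning (S. aureus) was recorded as the cell division inhibitory concentration.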

Bacillus subtilis [2] = experiment: Antibacterial activity against Bacillus subtilis ATCC 9372 after 24 hrs by broth microdilution method; type: functional; conditions: ATCC 9372, 24 h
How it was run: (§2)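 MIC by standard broth microdilution per NCCLS guidance. Strain panel: B. subtilis ATCC9372 and S. aureus ATCC25923 as standard susceptible strains, S. aureus ATCC29213 as […], S. pyogenes PS as penicillin-susceptible, S. pneumoniae ATCC49619 as standard susceptible, alongside Gram-negative strains.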

Streptococcus pyogenes = experiment: Antibacterial activity against penicillin-susceptible Streptococcus pyogenes after 24 hrs by broth microdilution method; type: functional; how it was run: as §2
Streptococcus pneumoniae = experiment: Antibacterial activity against Streptococcus pneumoniae ATCC 49619 after 24 hrs by broth microdilution method; type: functional; conditions: ATCC 49619, 24 h; how it was run: as §2
Staphylococcus aureus [3] = experiment: Antibacterial activity against Staphylococcus aureus ATCC 29213 after 24 hrs by broth microdilution method; type: functional; conditions: ATCC 29213, 24 h; how it was run: as §2
Staphylococcus aureus [4] = experiment: Antibacterial activity against Staphylococcus aureus ATCC 25923 after 24 hrs by broth microdilution method; type: functional; conditions: ATCC 25923, 24 h; how it was run: as §2
[5] = test system: Escherichia coli ATCC 25922; experiment: Inhibition of FtsZ in Escherichia coli ATCC 25922 assessed as decrease in cell division by measuring lowest compound concentration at which bacterial filamentation is observed after 5 hrs by phase-contrast light microscopy; how it was run: as §1
[6] = molecular target: T1, Cell division protein FtsZ (Staphylococcus aureus) (UniProt P0A031); experiment: Inhibition of FtsZ in Staphylococcus aureus ATCC 25923 assessed as decrease in cell division by measuring lowest compound concentration at which bacterial ballooning is observed after 5 hrs by phase-contrast light microscopy; how it was run: as §1
T1 sequence (whole entry): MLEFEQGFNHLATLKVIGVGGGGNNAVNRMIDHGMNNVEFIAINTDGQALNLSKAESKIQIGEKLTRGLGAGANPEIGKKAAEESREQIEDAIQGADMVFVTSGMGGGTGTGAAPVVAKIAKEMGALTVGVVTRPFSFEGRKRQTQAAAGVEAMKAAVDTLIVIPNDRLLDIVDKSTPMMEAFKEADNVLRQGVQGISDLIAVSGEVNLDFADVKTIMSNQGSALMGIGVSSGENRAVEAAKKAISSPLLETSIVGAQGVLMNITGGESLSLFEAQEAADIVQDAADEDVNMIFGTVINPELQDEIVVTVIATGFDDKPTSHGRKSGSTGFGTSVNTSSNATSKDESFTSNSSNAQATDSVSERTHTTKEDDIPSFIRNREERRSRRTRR

Pseudomonas aeruginosa = experiment: Antibacterial activity against Pseudomonas aeruginosa ATCC 27853 after 24 hrs by broth microdilution method; type: functional; conditions: ATCC 27853, 24 h; how it was run: as §2
Staphylococcus aureus [7] = experiment: Antibacterial activity against penicillin-resistant Staphylococcus aureus clinical isolate after 24 hrs by broth microdilution method; type: functional
Escherichia coli = experiment: Antibacterial activity against Escherichia coli ATCC 25922 after 24 hrs by broth microdilution method; type: functional; conditions: ATCC 25922, 24 h; how it was run: as §2

| Compound | INH (Bacillus subtilis [1]) [µg/mL] | MIC (Bacillus subtilis [2]) [µg/mL] | MIC (Streptococcus pyogenes) [µg/mL] | MIC (Streptococcus pneumoniae) [µg/mL] | MIC (Staphylococcus aureus [3]) [µg/mL] | MIC (Staphylococcus aureus [4]) [µg/mL] | INH [5] [µg/mL] | INH [6] [µg/mL] | MIC (Pseudomonas aeruginosa) [µg/mL] | MIC (Staphylococcus aureus [7]) [µg/mL] | MIC (Escherichia coli) [µg/mL] |
| --- | --- | --- | --- | --- | --- | --- | --- | --- | --- | --- | --- |
| CC(C)CCOc1ccc(F)c(C(N)=O)c1F | 4 | 8 (≈ 32.9 µM) | > 128 | 128 (≈ 526 µM) | 16 (≈ 65.8 µM) | 64 (≈ 263 µM) | 64 | 4 | 128 (≈ 526 µM) | 16 (≈ 65.8 µM) | 128 (≈ 526 µM) |
| NC(=O)c1c(F)ccc(OC2CCCC2)c1F | 256 | 512 (≈ 2120 µM) | > 128 | 128 (≈ 531 µM) | 256 (≈ 1060 µM) | 256 (≈ 1060 µM) | 64 | 256 | 128 (≈ 531 µM) | 512 (≈ 2120 µM) | 128 (≈ 531 µM) |
| NC(=O)c1c(F)ccc(OCCCCCn2cnc3cc([N+](=O)[O-])ccc32)c1F | 32 | 512 (≈ 1270 µM) | 1020 (≈ 2530 µM) | 512 (≈ 1270 µM) | 1020 (≈ 2530 µM) | 512 (≈ 1270 µM) | 256 | – | 512 (≈ 1270 µM) | 2050 (≈ 5060 µM) | 512 (≈ 1270 µM) |
| NC(=O)c1c(F)ccc(O)c1F | 1020 | 1020 (≈ 5920 µM) | > 4100 | 4100 (≈ 23700 µM) | 512 (≈ 2960 µM) | 1020 (≈ 5920 µM) | 512 | 2050 | 512 (≈ 2960 µM) | 1020 (≈ 5920 µM) | 512 (≈ 2960 µM) |
| NC(=O)c1c(F)ccc(OCCCCCCl)c1F | 2 | 4 (≈ 14.4 µM) | 64 (≈ 230 µM) | 128 (≈ 461 µM) | 32 (≈ 115 µM) | 16 (≈ 57.6 µM) | 64 | 16 | 128 (≈ 461 µM) | 16 (≈ 57.6 µM) | 128 (≈ 461 µM) |
| NC(=O)c1c(F)ccc(OCCCCCBr)c1F | 2 | 16 (≈ 49.7 µM) | 128 (≈ 397 µM) | 128 (≈ 397 µM) | 16 (≈ 49.7 µM) | 8 (≈ 24.8 µM) | 64 | 4 | 256 (≈ 795 µM) | 16 (≈ 49.7 µM) | 256 (≈ 795 µM) |
| CCOC(=O)COc1ccc(F)c(C(N)=O)c1F | 32 | 64 (≈ 247 µM) | > 128 | 128 (≈ 494 µM) | 256 (≈ 988 µM) | 128 (≈ 494 µM) | 64 | 64 | 128 (≈ 494 µM) | 256 (≈ 988 µM) | 128 (≈ 494 µM) |
| NC(=O)c1c(F)ccc(OCCCn2cnc3ccccc32)c1F | 512 | 1020 (≈ 3090 µM) | 1020 (≈ 3090 µM) | 512 (≈ 1550 µM) | 512 (≈ 1550 µM) | 1020 (≈ 3090 µM) | 512 | 256 | 512 (≈ 1550 µM) | 1020 (≈ 3090 µM) | 512 (≈ 1550 µM) |
| NC(=O)c1c(F)ccc(OCCCCCl)c1F | 2 | 4 (≈ 15.2 µM) | 64 (≈ 243 µM) | 128 (≈ 485 µM) | 8 (≈ 30.3 µM) | 8 (≈ 30.3 µM) | 64 | 4 | 128 (≈ 485 µM) | 8 (≈ 30.3 µM) | 128 (≈ 485 µM) |
| NC(=O)c1c(F)ccc(OCCCBr)c1F | 16 | 32 (≈ 109 µM) | 64 (≈ 218 µM) | > 128 | 32 (≈ 109 µM) | 16 (≈ 54.4 µM) | 64 | 16 | 128 (≈ 435 µM) | 32 (≈ 109 µM) | 128 (≈ 435 µM) |
| NC(=O)c1c(F)ccc(OCCCn2cnc3cc([N+](=O)[O-])ccc32)c1F | 128 | 256 (≈ 680 µM) | 512 (≈ 1360 µM) | 512 (≈ 1360 µM) | 512 (≈ 1360 µM) | 1020 (≈ 2720 µM) | 512 | 1020 | 512 (≈ 1360 µM) | 1020 (≈ 2720 µM) | 1020 (≈ 2720 µM) |
| NC(=O)c1c(F)ccc(OCCCCCCCl)c1F | 0.25 | 0.5 (≈ 1.71 µM) | > 128 | 128 (≈ 439 µM) | 16 (≈ 54.8 µM) | 2 (≈ 6.86 µM) | 128 | 0.5 | 256 (≈ 878 µM) | 8 (≈ 27.4 µM) | 256 (≈ 878 µM) |
| NC(=O)c1c(F)ccc(OCCCCl)c1F | 16 | 32 (≈ 128 µM) | 128 (≈ 513 µM) | > 128 | 32 (≈ 128 µM) | 16 (≈ 64.1 µM) | 64 | 32 | 128 (≈ 513 µM) | 32 (≈ 128 µM) | 128 (≈ 513 µM) |
| CCOCCC(=O)COc1ccc(F)c(C(N)=O)c1F | 32 | 64 (≈ 223 µM) | > 128 | 128 (≈ 446 µM) | 128 (≈ 446 µM) | 64 (≈ 223 µM) | 64 | 128 | 128 (≈ 446 µM) | 256 (≈ 891 µM) | 256 (≈ 891 µM) |
| CC(C)Oc1ccc(F)c(C(N)=O)c1F | 128 | 256 (≈ 1190 µM) | > 128 | 128 (≈ 595 µM) | 256 (≈ 1190 µM) | 256 (≈ 1190 µM) | 64 | 128 | 128 (≈ 595 µM) | 256 (≈ 1190 µM) | 256 (≈ 1190 µM) |
| NC(=O)c1c(F)ccc(OCCCCCCn2cnc3ccccc32)c1F | 128 | 256 (≈ 686 µM) | 512 (≈ 1370 µM) | 256 (≈ 686 µM) | 256 (≈ 686 µM) | 512 (≈ 1370 µM) | 256 | 128 | 512 (≈ 1370 µM) | 1020 (≈ 2740 µM) | 512 (≈ 1370 µM) |
| CC(C)COc1ccc(F)c(C(N)=O)c1F | 32 | 64 (≈ 279 µM) | > 128 | 128 (≈ 558 µM) | 128 (≈ 558 µM) | 32 (≈ 140 µM) | 64 | 16 | 128 (≈ 558 µM) | 64 (≈ 279 µM) | 256 (≈ 1120 µM) |
| NC(=O)c1c(F)ccc(OC2CCCCC2)c1F | 64 | 64 (≈ 251 µM) | > 128 | 128 (≈ 501 µM) | 256 (≈ 1000 µM) | 128 (≈ 501 µM) | 64 | 128 | 128 (≈ 501 µM) | 256 (≈ 1000 µM) | 128 (≈ 501 µM) |
| NC(=O)c1c(F)ccc(OCCCCCCBr)c1F | 0.5 | 1 (≈ 2.97 µM) | 64 (≈ 190 µM) | > 128 | 2 (≈ 5.95 µM) | 1 (≈ 2.97 µM) | 64 | 1 | 128 (≈ 381 µM) | 2 (≈ 5.95 µM) | 128 (≈ 381 µM) |
| NC(=O)c1c(F)ccc(OCCn2cnc3cc([N+](=O)[O-])ccc32)c1F | 32 | 64 (≈ 177 µM) | 512 (≈ 1410 µM) | 256 (≈ 707 µM) | 512 (≈ 1410 µM) | 256 (≈ 707 µM) | 128 | 256 | 512 (≈ 1410 µM) | 1020 (≈ 2830 µM) | 256 (≈ 707 µM) |
| NC(=O)c1c(F)ccc(OCCCCBr)c1F | 1 | 4 (≈ 13 µM) | 128 (≈ 415 µM) | > 128 | 32 (≈ 104 µM) | 4 (≈ 13 µM) | 64 | 4 | 128 (≈ 415 µM) | 8 (≈ 26 µM) | 128 (≈ 415 µM) |
| NC(=O)c1c(F)ccc(OCCBr)c1F | 2 | 16 (≈ 57.1 µM) | 64 (≈ 229 µM) | > 128 | 64 (≈ 229 µM) | 16 (≈ 57.1 µM) | 32 | 16 | 128 (≈ 457 µM) | 32 (≈ 114 µM) | 128 (≈ 457 µM) |
| CCC(C)Oc1ccc(F)c(C(N)=O)c1F (stereo not given) | 128 | 128 (≈ 558 µM) | > 128 | 128 (≈ 558 µM) | 128 (≈ 558 µM) | 64 (≈ 279 µM) | 64 | 32 | 128 (≈ 558 µM) | 128 (≈ 558 µM) | 128 (≈ 558 µM) |
| COc1cc(/C=C/C(=O)CC(=O)/C=C/c2ccc(O)c(OC)c2)ccc1O [CURCUMIN] | 16 | 32 (≈ 86.9 µM) | > 4100 | > 4100 | 4100 (≈ 11100 µM) | 2050 (≈ 5560 µM) | 256 | 1020 | 4100 (≈ 11100 µM) | 4100 (≈ 11100 µM) | 512 (≈ 1390 µM) |
| CCCCC(CC)COc1ccc(F)c(C(N)=O)c1F (stereo not given) | 0.125 | 0.25 (≈ 0.876 µM) | > 128 | 64 (≈ 224 µM) | 8 (≈ 28 µM) | 1 (≈ 3.5 µM) | 64 | 0.25 | 128 (≈ 449 µM) | 8 (≈ 28 µM) | 256 (≈ 897 µM) |
| NC(=O)c1c(F)ccc(OCc2nc3cc([N+](=O)[O-])ccc3[nH]2)c1F | 64 | 64 (≈ 184 µM) | 1020 (≈ 2940 µM) | 256 (≈ 735 µM) | 256 (≈ 735 µM) | 512 (≈ 1470 µM) | 128 | 128 | 256 (≈ 735 µM) | 512 (≈ 1470 µM) | 512 (≈ 1470 µM) |
